In ChEMBL document CHEMBL4414663, “Pyrazole-4-Carboxamide (YW2065): A Therapeutic Candidate for Colorectal Cancer via Dual Activities of Wnt/β-Catenin Signaling Inhibition and AMP-Activated Protein Kinase (AMPK) Activation” (J Med Chem, 2019):
pIC50: −log10 of the molar value. Activity calls are given as the source filed them. The rule behind the calls is not given here.

How the values were obtained:
[1] = tested on: SW-620; assay: Induction of Axin-1 protein expression in human SW620 cells by Western blot analysis; assay type: functional, cell-based
In short: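 SW620 cells in RPMI 1640 with 10% FBS, treated over a concentration range. Lysed in RIPA with protease inhibitors, 20 µL of 2 mg/mL protein run on 7.5% SDS-PAGE, transferred to nitrocellulose, blocked in 5% BSA. Rabbit primaries (Axin-1, ACC, pACC, AMPK, pAMPK at 1:1,000; β-actin 1:2,000) overnight at 4 °C, HRP secondary 1:8000 for 2 h, ECL.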

[2] = tested on: SW-620; assay: Induction of apoptosis in human SW620 cells assessed as necrotic cells level at 1 uM incubated for 48 hrs by AAD-7 and FITC-annexin-V staining based flow cytometry (reference value: 0.027%); assay type: functional
[3] = species: Homo sapiens; assay: Inhibition of Wnt/beta-Catenin signaling (unknown origin) expressed in recombinant human Wnt-3a-induced Wnt-HEK293 cells assessed as increase in beta-catenin degradation at 1 uM by Western blot analysis; assay type: cell-based
[4] = tested on: SW-620; assay: Induction of apoptosis in human SW620 cells assessed as necrotic cells level at 10 uM incubated for 48 hrs by AAD-7 and FITC-annexin-V staining based flow cytometry (reference value: 0.027%); assay type: functional
[5] = Half life in C57BL/6J mouse at 5 mg/kg, po by UPLC-MS analysis; assay type: ADME, organism-based; settings: in vivo
In short: (§1)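 Male C57BL/6J mice, 2-3 months, 23-26 g. Single 5 mg/kg dose in 5% Kolliphor in saline, given iv (n=3) or by oral gavage (n=5). Tail-vein blood taken at 0.25, 0.5, 1, 4, 8 and 12 h and spun to plasma. Plasma analysed by LC-MS/MS on a triple quadrupole with a C18 column. Parameters from non-compartmental analysis.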

[6] = tested on: SW-620; assay: Growth inhibition of human SW620 cells over-expressing constitutively active beta-catenin S33Y mutant incubated for 72 hrs by Cell-titer-fluor reagent based assay; assay type: functional; settings: SW-620, 72 h
In short: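 SW620 cells, parental, overexpressing β-catenin S33Y, or with Axin-1 knocked down by lentiviral shRNA. Treated with compound or vehicle for 72 h.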

[7] = Cmax in C57BL/6J mouse at 5 mg/kg, po by UPLC-MS analysis; assay type: ADME, organism-based; parameters: dose 5 mg/kg, route oral; settings: in vivo; in short: as §1
[8] = target: High affinity nerve growth factor receptor (Homo sapiens) (UniProt P04629); assay: Inhibition of NTRK1 (unknown origin) at 1000 nM relative to control
Chain of High affinity nerve growth factor receptor (Homo sapiens) (P04629 33-796 limits assumed): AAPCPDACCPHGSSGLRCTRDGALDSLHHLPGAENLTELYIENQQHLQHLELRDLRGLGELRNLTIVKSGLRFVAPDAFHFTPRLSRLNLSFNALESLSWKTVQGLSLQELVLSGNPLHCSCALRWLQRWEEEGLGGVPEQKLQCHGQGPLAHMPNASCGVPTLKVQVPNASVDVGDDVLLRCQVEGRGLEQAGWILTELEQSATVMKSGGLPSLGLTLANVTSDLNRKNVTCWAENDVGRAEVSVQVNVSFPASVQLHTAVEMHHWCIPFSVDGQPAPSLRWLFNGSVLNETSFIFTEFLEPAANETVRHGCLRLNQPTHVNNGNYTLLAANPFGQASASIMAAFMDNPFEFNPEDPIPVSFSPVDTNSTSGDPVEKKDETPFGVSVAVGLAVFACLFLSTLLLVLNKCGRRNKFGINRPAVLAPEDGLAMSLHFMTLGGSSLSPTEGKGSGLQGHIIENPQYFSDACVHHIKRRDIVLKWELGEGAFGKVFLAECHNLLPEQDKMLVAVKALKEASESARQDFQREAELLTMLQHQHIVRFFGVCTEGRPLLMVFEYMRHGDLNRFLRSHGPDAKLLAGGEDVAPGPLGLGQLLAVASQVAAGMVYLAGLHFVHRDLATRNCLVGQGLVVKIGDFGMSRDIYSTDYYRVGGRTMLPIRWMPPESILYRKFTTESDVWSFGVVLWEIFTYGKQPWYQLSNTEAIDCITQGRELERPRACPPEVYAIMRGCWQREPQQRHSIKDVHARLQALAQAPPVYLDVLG
In short: (§2)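 Single-concentration screen at 1000 nM against a 273-kinase panel, reported as percent inhibition.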

[9] = Toxicity in C57BL/6 mouse assessed as effect on ALT level at 100 mg/kg/day, ip for 21 days; assay type: organism-based; settings: in vivo, 504 h
[10] = tested on: HT-29; assay: Induction of apoptosis in human HT-29 cells incubated for 48 hrs by AAD-7 and FITC-annexin-V staining based flow cytometry; assay type: functional, cell-based
[11] = tested on: Mus musculus; assay: Activation of AMPK in nude mouse xenografted with human SW620 cells assessed as increase in AMPK phosphorylation at 50 mg/kg, ip QD for 32 consecutive days by Western blot analysis; assay type: functional, organism-based
In short: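 Nude mice carried subcutaneous SW620 xenografts (2×10^6 cells, right flank). Dosing began once mean tumor volume reached 100–200 mm³: 50 mg/kg ip once daily for 32 days, vehicle 10% DMSO/10% Kolliphor/80% saline. Tumors taken at day 32 and lysed in RIPA with protease inhibitors. Western blot with 20 µL of 2 mg/mL lysate on 7.5% SDS-PAGE, probed for pAMPK/AMPK or pACC/ACC, ECL detection.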

[12] = target: Ribosomal protein S6 kinase alpha-3 (Homo sapiens) (UniProt P51812); assay: Inhibition of RPS6KA3 (unknown origin) at 1000 nM relative to control; in short: as §2
Chain of Ribosomal protein S6 kinase alpha-3 (Homo sapiens) (P51812 whole entry): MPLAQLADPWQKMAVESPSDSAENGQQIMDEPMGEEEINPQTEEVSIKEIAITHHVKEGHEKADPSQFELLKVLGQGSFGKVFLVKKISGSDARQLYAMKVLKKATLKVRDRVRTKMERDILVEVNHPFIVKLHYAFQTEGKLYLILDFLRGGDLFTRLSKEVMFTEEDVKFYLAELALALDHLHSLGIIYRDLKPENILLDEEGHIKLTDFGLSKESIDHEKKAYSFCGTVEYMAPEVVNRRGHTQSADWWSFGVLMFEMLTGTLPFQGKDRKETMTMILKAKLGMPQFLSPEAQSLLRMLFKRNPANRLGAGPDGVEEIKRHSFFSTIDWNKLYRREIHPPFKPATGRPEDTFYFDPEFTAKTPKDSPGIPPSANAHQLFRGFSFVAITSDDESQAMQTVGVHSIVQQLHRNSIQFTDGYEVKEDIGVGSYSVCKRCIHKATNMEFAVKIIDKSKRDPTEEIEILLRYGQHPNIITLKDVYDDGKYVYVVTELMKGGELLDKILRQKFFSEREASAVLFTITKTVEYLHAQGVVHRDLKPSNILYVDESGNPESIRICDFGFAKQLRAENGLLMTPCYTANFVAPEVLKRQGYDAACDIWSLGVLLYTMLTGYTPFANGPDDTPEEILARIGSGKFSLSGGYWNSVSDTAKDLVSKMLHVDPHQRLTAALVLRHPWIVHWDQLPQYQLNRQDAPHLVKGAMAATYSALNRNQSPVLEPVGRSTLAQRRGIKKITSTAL

[13] = tested on: SW480; assay: Growth inhibition of human SW480 cells at 50 uM by Cell-titer-fluor reagent based assay relative to control; assay type: functional; settings: read-out: GI
[14] = target: Serine/threonine-protein kinase Nek6 (Homo sapiens) (UniProt Q9HC98); assay: Inhibition of NEK6 (unknown origin) at 1000 nM relative to control; in short: as §2
Chain of Serine/threonine-protein kinase Nek6 (Homo sapiens) (Q9HC98 whole entry): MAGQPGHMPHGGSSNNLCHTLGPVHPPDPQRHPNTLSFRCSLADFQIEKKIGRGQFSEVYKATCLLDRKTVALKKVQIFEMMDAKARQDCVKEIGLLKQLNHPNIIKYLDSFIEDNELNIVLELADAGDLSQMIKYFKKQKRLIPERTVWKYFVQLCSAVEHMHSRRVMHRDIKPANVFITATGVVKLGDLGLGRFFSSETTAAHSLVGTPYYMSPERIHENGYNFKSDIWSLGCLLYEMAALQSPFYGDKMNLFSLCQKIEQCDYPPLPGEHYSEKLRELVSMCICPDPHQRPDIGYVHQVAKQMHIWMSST

[15] = tested on: SW-620; assay: Inhibition of colony formation in human SW620 cells incubated for 14 days by crystal violet staining based assay; assay type: functional, cell-based
In short: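 SW480, SW620 or HT29 cells seeded at 300/well in 3 mL medium in 6-well plates with a concentration series of compound. After 14 days, fixed in 4% formaldehyde and stained with 0.5% crystal violet in 25% aqueous MeOH; colonies photographed.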

[16] = species: Homo sapiens; assay: Inhibition of Wnt/beta-Catenin signaling in human SW620 cells assessed as reduction in cyclinD1 mRNA expression at 10 uM incubated for 24 hrs by real-time PCR analysis; assay type: cell-based
In short: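 SW620 cells (RPMI 1640, 10% FBS) in 6-well plates, incubated 24 h, then treated with compound at several concentrations, three replicates each, for 24 h. Total RNA isolated with Trizol/phenol-chloroform; 2 µg reverse transcribed; Wnt target gene mRNA quantified by PCR.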

[17] = Tmax in C57BL/6J mouse at 5 mg/kg, po by UPLC-MS analysis; assay type: ADME, organism-based; settings: in vivo
In short: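 Male C57BL/6J mice, 2–3 months old, 23–26 g. Single 5 mg/kg dose in 5% Kolliphor in saline, IV (n = 3) or oral gavage (n = 5). Tail-vein blood taken at 0.25, 0.5, 1, 4, 8 and 12 h and centrifuged to plasma. Analysed by LC-MS/MS (QTRAP 4000, C18 column); parameters from non-compartmental analysis.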

[18] = Toxicity in C57BL/6 mouse assessed as effect on glucose level at 100 mg/kg/day, ip for 21 days; assay type: organism-based; settings: in vivo, 504 h
[19] = tested on: SW-620; assay: Induction of apoptosis in human SW620 cells assessed as late apoptotic cells level at 3 uM incubated for 48 hrs by AAD-7 and FITC-annexin-V staining based flow cytometry (reference value: 7.6%); assay type: functional
[20] = Toxicity in C57BL/6 mouse assessed as effect on BUN level at 100 mg/kg/day, ip for 21 days; assay type: organism-based; settings: in vivo, 504 h
[21] = AUC (0 to infinity) in C57BL/6J mouse at 5 mg/kg, iv by UPLC-MS analysis; assay type: ADME, organism-based; parameters: dose 5 mg/kg, route intravenous, time infinity; settings: in vivo; in short: as §1
[22] = target: Glycogen synthase kinase-3 alpha (Homo sapiens) (UniProt P49840); assay: Inhibition of GSK3A (unknown origin) at 1000 nM relative to control; in short: as §2
Chain of Glycogen synthase kinase-3 alpha (Homo sapiens) (P49840 2-483 limits assumed): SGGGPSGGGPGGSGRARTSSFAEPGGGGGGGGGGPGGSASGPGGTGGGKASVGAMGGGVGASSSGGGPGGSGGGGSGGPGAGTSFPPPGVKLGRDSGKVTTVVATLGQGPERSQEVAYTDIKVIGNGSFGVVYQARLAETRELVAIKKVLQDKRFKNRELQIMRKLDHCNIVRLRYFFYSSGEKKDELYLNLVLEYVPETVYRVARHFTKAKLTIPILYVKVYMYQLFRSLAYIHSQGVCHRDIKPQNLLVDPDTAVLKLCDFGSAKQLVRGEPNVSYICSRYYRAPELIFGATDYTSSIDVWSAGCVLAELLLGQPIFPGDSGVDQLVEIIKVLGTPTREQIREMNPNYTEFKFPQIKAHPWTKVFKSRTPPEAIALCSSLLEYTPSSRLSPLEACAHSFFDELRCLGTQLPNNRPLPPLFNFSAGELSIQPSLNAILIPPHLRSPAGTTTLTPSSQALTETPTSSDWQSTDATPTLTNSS

[23] = Toxicity in C57BL/6 mouse assessed as effect on AST level at 100 mg/kg/day, ip for 21 days; assay type: organism-based; settings: in vivo, 504 h
[24] = target: Cyclin-dependent kinase 17 (Homo sapiens) (UniProt Q00537); assay: Inhibition of CDK17 (unknown origin) at 1000 nM relative to control; in short: as §2
Chain of Cyclin-dependent kinase 17 (Homo sapiens) (Q00537 whole entry, looked up): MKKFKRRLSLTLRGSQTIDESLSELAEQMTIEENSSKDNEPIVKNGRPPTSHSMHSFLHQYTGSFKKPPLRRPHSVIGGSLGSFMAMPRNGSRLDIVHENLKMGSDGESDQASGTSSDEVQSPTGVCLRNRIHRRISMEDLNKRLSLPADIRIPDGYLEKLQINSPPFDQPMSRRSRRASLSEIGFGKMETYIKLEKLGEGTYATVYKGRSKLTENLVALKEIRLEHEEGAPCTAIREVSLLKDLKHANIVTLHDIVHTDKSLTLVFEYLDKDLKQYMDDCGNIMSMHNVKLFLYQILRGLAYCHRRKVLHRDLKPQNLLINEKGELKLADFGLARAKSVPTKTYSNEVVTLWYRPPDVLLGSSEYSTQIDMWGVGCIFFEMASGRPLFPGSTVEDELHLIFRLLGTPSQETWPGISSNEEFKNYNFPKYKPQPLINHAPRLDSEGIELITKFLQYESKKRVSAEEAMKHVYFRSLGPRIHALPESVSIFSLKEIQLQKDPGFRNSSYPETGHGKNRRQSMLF

[25] = tested on: SW-620; assay: Induction of apoptosis in human SW620 cells assessed as viable cells level at 1 uM incubated for 48 hrs by AAD-7 and FITC-annexin-V staining based flow cytometry (reference value: 73.8%); assay type: functional
[26] = tested on: HEK293; assay: Induction of Axin-1 protein expression in recombinant human Wnt-3a-induced Wnt-HEK293 cells at 1 uM by Western blot analysis; assay type: functional, cell-based
[27] = tested on: SW480; assay: Induction of apoptosis in human SW480 cells incubated for 48 hrs by AAD-7 and FITC-annexin-V staining based flow cytometry; assay type: functional, cell-based

half-life [5]: 2.9 h
pIC50 [6]: 7.17
Cmax [7]: 5200 ng/mL
inhibition [8]: Active
inhibition [12]: 39%
inhibition [14]: Active
Tmax [17]: 0.3 h
AUC(0-inf) [21]: 57500 ng·h/mL
inhibition [22]: Active
inhibition [24]: Active
Compound: Cc1c(C(=O)Nc2ccc3ccccc3n2)cnn1-c1ccccc1Br
Activity [1]: Dose-dependent effect
Activity [2]: 0%
inhibition [3]: Active
Activity [4]: 0.00722%
Activity [9]: Non-Toxic
Activity [10]: Dose-dependent effect
Activity [11]: Active
inhibition of growth at 50 µM [13]: > 50%
inhibition [15]: Dose-dependent effect
inhibition [16]: Active
Activity [18]: Non-Toxic
Activity [19]: 19.2%
Activity [20]: Non-Toxic
Activity [23]: Non-Toxic
Activity [25]: 67.1%
Activity [26]: Active
Activity [27]: Dose-dependent effect
